Laboratory results reported in ChEMBL document CHEMBL3351648, “Synthesis and pharmacological evaluation of 6-aminonicotinic acid analogues as novel GABA(A) receptor agonists” (Eur J Med Chem, 2014).
Activity calls are given as the source filed them. The calls are words filed in the database; no cut-off is given here.

Tests used:
[1] = biological target: GABA-A receptor; anion channel; test: Displacement of [3H]muscimol from GABAA receptor in SPRD rat brain synaptic membranes by scintillation counting method; type: cell membranes
Outline: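 Rat synaptic membranes were thawed, homogenized in ice-cold 50 mM Tris-HCl pH 7.4, and spun at 48,000g for 10 min at 4 °C, with the wash repeated four times. Incubation was with 5 nM [3H]muscimol (final) and varying test concentrations for 60 min at 0 °C, then GF/C filtration and scintillation counting.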

[2] = biological target: T1, Gamma-aminobutyric acid receptor subunit rho-1 (Homo sapiens, UniProt P24046); test: Agonist activity at human GABAA rho1 expressed in tsA-201cells by FLIPR membrane potential blue assay
Outline: (§1)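 tsA201 cells (8×10^5 per 6 cm dish) were transfected with α1, α2, α3 or α5 plus β2 and γ2S cDNAs (1:1:3), or with ρ1 alone. Next day cells were replated into poly-D-lysine 96-well plates. After 16–24 h they were washed with Krebs buffer pH 7.4, given membrane-potential dye, held 30 min at 37 °C, and read at 560 nm emission. Concentration-response curves used ΔFU before versus after agonist; duplicates were run ≥3 times.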

[3] = biological target: T2, GABA-A receptor; alpha-1/beta-2/gamma-2 (Homo sapiens, UniProt P14867+P47870+P18507); test: (§2) Agonist activity at human GABAAalpha1beta2gamma2S receptor expressed in tsA-201cells by FLIPR membrane potential blue assay; details: tsa-201; outline: as §1
T2 sequence (P14867 whole entry): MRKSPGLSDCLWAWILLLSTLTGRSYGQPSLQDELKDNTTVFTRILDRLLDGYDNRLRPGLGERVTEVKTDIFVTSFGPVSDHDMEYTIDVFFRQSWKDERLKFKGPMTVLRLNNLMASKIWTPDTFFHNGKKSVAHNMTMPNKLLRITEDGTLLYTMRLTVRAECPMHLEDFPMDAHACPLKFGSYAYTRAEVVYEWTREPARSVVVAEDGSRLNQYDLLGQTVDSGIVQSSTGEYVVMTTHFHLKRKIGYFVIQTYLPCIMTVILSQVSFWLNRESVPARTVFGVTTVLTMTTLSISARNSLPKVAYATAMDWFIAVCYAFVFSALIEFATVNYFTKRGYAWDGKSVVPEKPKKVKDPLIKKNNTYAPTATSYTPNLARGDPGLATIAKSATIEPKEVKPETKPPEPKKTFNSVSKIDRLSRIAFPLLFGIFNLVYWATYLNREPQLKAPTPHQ
T2 sequence (P47870 whole entry): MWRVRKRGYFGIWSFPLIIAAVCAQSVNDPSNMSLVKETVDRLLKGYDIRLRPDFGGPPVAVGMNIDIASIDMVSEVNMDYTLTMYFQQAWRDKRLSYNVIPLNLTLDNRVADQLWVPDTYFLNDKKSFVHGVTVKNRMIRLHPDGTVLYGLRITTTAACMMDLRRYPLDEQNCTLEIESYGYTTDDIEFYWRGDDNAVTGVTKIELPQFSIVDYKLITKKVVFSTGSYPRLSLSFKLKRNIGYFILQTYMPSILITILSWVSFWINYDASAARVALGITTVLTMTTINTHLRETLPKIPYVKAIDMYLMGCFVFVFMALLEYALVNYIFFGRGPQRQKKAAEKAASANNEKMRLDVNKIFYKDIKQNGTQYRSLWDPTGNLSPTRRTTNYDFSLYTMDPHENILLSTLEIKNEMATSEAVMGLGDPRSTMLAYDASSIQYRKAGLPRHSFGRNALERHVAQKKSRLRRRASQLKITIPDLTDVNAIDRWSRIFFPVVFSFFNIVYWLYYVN
T2 sequence (P18507 whole entry): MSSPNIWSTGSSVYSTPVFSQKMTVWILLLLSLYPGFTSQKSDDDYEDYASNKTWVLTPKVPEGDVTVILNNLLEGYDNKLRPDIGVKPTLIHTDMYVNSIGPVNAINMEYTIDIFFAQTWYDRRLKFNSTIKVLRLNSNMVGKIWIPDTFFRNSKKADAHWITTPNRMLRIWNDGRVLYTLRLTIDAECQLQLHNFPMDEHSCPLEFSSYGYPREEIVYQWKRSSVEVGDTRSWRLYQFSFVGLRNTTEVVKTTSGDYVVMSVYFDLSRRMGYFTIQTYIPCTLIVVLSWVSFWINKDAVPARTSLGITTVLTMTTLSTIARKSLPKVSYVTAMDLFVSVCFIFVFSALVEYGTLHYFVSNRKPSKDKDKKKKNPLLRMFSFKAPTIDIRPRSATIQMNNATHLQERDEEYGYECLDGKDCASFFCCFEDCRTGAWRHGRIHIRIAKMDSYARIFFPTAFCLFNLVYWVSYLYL

[4] = biological target: T3, GABA-A receptor; alpha-1/beta-2/gamma-2 (Homo sapiens, UniProt P14867+P18507+P47870); test: as §2; details: read-out: EC50; outline: as §1
T3 sequence (P14867 whole entry): T2 sequence (P14867 whole entry)
T3 sequence (P47870 whole entry): T2 sequence (P47870 whole entry)
T3 sequence (P18507 whole entry): T2 sequence (P18507 whole entry)

[5] = biological target: GABA A receptor alpha-2/beta-2/gamma-2 (Homo sapiens) (UniProt P47870+P18507+P47869); test: Agonist activity at human GABAAalpha2beta2gamma2S receptor expressed in tsA-201cells by FLIPR membrane potential blue assay relative to GABA
[6] = Agonist activity at human GABAAalpha5beta2gamma2S receptor expressed in tsA-201cells by FLIPR membrane potential blue assay; type: cell membranes
tsA-201 = test: Agonist activity at human GABAAalpha5beta2gamma2S receptor expressed in tsA-201cells by FLIPR membrane potential blue assay relative to GABA
[7] = biological target: GABA A receptor alpha-3/beta-2/gamma-2 (Homo sapiens) (UniProt P47870+P18507+P34903); test: Agonist activity at human GABAAalpha3beta2gamma2S receptor expressed in tsA-201cells by FLIPR membrane potential blue assay relative to GABA
[8] = biological target: T1, Gamma-aminobutyric acid receptor subunit rho-1; test: Agonist activity at human GABAA rho1 expressed in tsA-201cells by FLIPR membrane potential blue assay relative to GABA
[9] = Dissociation constant, pKa of the compound by diode array detector method; type: physicochemical
Outline: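 pKa was determined by titration in methanol cosolvent at 23–48%, with three titrations per compound. An in-line diode-array detector recorded UV-Vis spectra, and the titration was mapped against the spectra of the protonated and unprotonated species.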

[10] = biological target: T4, GABA A receptor alpha-3/beta-2/gamma-2 (Homo sapiens, UniProt P18507+P34903+P47870); test: Agonist activity at human GABAAalpha3beta2gamma2S receptor expressed in tsA-201cells by FLIPR membrane potential blue assay; outline: as §1
T4 sequence (P47870 whole entry): T2 sequence (P47870 whole entry)
T4 sequence (P18507 whole entry): T2 sequence (P18507 whole entry)
T4 sequence (P34903 whole entry): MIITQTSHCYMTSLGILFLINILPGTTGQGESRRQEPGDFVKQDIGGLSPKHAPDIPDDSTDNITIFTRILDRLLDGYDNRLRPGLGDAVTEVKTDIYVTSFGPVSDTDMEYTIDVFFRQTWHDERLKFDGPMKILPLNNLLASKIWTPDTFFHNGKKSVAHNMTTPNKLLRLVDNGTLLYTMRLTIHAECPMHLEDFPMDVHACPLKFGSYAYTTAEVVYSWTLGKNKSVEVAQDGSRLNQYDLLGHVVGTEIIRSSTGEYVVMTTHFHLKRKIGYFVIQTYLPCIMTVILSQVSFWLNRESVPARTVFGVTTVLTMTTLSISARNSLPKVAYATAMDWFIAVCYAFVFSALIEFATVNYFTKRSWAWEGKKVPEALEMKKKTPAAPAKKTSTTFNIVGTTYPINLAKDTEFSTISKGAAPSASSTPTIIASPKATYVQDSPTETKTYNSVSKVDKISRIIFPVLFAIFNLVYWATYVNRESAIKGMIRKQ

[11] = biological target: T5, GABA A receptor alpha-2/beta-2/gamma-2 (Homo sapiens, UniProt P18507+P47869+P47870); test: Agonist activity at human GABAAalpha2beta2gamma2S receptor expressed in tsA-201cells by FLIPR membrane potential blue assay; outline: as §1
T5 sequence (P47870 whole entry): T2 sequence (P47870 whole entry)
T5 sequence (P18507 whole entry): T2 sequence (P18507 whole entry)
T5 sequence (P47869 whole entry): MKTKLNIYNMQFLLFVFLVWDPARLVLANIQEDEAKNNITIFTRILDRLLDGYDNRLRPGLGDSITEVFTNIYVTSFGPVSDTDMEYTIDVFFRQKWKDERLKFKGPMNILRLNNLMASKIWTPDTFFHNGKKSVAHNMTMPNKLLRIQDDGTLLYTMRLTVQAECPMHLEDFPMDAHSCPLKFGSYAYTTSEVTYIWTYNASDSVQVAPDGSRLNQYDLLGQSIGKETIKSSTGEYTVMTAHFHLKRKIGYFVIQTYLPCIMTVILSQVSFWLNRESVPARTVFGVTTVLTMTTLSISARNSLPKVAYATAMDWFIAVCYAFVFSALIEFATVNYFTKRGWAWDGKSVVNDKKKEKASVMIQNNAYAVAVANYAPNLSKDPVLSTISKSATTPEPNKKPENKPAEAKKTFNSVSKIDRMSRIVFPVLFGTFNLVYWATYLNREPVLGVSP

[12] = biological target: T1, Gamma-aminobutyric acid receptor subunit rho-1; test: Agonist activity at human GABAA rho1 expressed in tsA-201cells at 1 mM by FLIPR membrane potential blue assay; type: cell-based
Outline: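 Transfected tsA201 cells (α1β2γ2S or ρ1) were loaded with membrane-potential dye in Krebs buffer pH 7.4 for 30 min at 37 °C. Compound was applied at a single 1 mM concentration. Response was read as fluorescence change at 560 nm emission before versus after addition, in duplicate on ≥3 occasions.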

T1 sequence (P24046 whole entry): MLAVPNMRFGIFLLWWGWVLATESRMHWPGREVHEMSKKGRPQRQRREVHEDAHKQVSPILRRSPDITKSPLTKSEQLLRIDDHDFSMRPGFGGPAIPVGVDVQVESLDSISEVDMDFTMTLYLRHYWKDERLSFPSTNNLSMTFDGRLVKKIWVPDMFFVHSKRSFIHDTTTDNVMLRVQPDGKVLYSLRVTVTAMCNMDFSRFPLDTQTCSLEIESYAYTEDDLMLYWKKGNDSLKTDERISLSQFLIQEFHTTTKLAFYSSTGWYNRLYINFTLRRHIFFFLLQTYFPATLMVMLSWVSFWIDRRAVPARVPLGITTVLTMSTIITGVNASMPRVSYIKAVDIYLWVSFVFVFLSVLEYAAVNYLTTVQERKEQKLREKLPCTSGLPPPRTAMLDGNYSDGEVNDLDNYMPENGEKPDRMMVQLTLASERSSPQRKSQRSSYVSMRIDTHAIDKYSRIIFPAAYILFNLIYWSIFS

Nc1cc(C(=O)O)ccn1
Ki [1]: 19 µM

CCc1nc(N)ccc1C(=O)O
Ki [1]: 2.1 µM
EC50 ([2]; read-out: EC50): > 1000 µM
pEC50 ([2]; tsa-201): < 3
pEC50 [3]: < 3
EC50 [4]: > 1000 µM

CCc1cc(C(=O)O)cnc1N
Ki [1]: > 100 µM

NCc1cc(O)no1 [MUSCIMOL]
Rmax [5]: 99%
EC50 [6]: 0.054 µM
pEC50 [6]: 7.27
Rmax (tsA-201): 114%
Rmax [7]: 97%
Rmax [8]: 98%

CNC1=NCC(C(=O)O)CC1 (stereo not drawn)
Ki [1]: 49 µM
pKi [1]: 4.32
pEC50 [3]: < 3
EC50 [4]: > 1000 µM

NC1=NCC(C(=O)O)CC1 (stereo not drawn)
Ki [1]: 0.044 µM
pKa [9]: 12.4
Rmax [5]: 101%
EC50 ([2]; read-out: EC50): 2.3 µM
EC50 ([2]; read-out: pEC50 (converted)): 1.23 µM
EC50 [6]: 0.092 µM
pEC50 [6]: 7.04
Rmax (tsA-201): 100%
EC50 [10]: 1.1 µM
EC50 [4]: 2.6 µM
Rmax [7]: 93%
Rmax [8]: 64%
EC50 [11]: 0.82 µM

Cc1nc(N)ccc1C(=O)O
Ki [1]: 1.4 µM
EC50 ([2]; tsa-201): Active
EC50 [3]: Active

Nc1ncc(C(=O)O)cn1
Ki [1]: > 100 µM
pKa [9]: 1.9

O=C(O)C1=CCNCC1 [ISOGUVACINE]
Ki [1]: 0.055 µM
Rmax [5]: 95%
EC50 ([2]; read-out: EC50): 39 µM
EC50 [6]: 0.78 µM
pEC50 [6]: 6.1
Rmax (tsA-201): 101%
EC50 [10]: 5.6 µM
EC50 [4]: 11 µM
Rmax [7]: 91%
Rmax [8]: 85%
EC50 [11]: 4.5 µM

CCc1cc(N)ncc1C(=O)O
Ki [1]: 9.3 µM
EC50 ([2]; read-out: EC50): > 1000 µM
pEC50 ([2]; tsa-201): < 3
pEC50 [3]: < 3
EC50 [4]: > 1000 µM

O=C(O)c1cncnc1
Ki [1]: > 100 µM
pKa [9]: 1.4

NC1=NCC(C(=O)O)CN1 (stereo not drawn)
Ki [1]: 0.54 µM
pKa [9]: 12.7
Rmax [5]: 91%
EC50 ([2]; read-out: EC50): 8.1 µM
EC50 ([2]; read-out: pEC50 (converted)): 1.58 µM
EC50 [6]: 2.1 µM
pEC50 [6]: 5.68
Rmax (tsA-201): 113%
EC50 [10]: 19 µM
EC50 [4]: 14 µM
Rmax [7]: 85%
Rmax [8]: 55%
EC50 [11]: 9.4 µM

Cc1cc(N)ncc1C(=O)O
Ki [1]: 3.6 µM
EC50 ([2]; tsa-201): Active
pEC50 [3]: < 3
EC50 [4]: > 1000 µM
Activity [12]: Active

Nc1ccc(CC(=O)O)cn1
Ki [1]: 90 µM

Nc1ccc(C(=O)O)c(Cl)n1
Ki [1]: > 100 µM
